Test results reported in ChEMBL document CHEMBL1128264, “Second-generation leukotriene B4 receptor antagonists related to SC-41930: heterocyclic replacement of the methyl ketone pharmacophore” (J Med Chem, 1995).
pIC50: −log10 of the molar value. Each block holds one molecule with its values, some of them ahead of it.

Columns and labels:
Leukotriene B4 receptor = Leukotriene B4 receptor (Homo sapiens, UniProt Q9NPC1+Q15722); experiment: Inhibition of Leukotriene B4 (LTB4) induced chemotaxis.; assay type: functional
[1] = target: T1, Leukotriene B4 receptor 1 (Homo sapiens, UniProt Q15722); experiment: Binding affinity for Leukotriene B4 (LTB4) receptor
In short: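 Human blood neutrophils (dextran sedimentation, Ficoll-paque, hypotonic lysis without BSA), 4 × 10⁶ cells with 0.6 nM [³H]LTB₄ ± test compound in 1 mL HBSS, 0 °C for 45 min; 30 μM NDGA present in some assays. Glass-fibre filtration with ice-cold HBSS washes.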

Cavia porcellus [2] = experiment: In vivo activity for topical application using LTB4-induced […] intradermal chemotaxis assay.; assay type: functional
Homo sapiens [3] = species on record: Homo sapiens; experiment: Tested for the ability to inhibit Leukotriene B4 (LTB4) induced chemotaxis. (Test compound added to upper and lower wells); assay type: functional, organism-based
In short: (§1)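 Test compound is placed in both upper and lower wells. After 90 min at 37 °C, migrated cells in the lower well are Coulter-counted. Inhibition is computed after subtracting the HBSS random-migration mean.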

Homo sapiens [4] = species on record: Homo sapiens; experiment: Tested for the ability to inhibit Leukotriene B4 (LTB4) induced degranulation.; assay type: functional, organism-based
In short: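 Human neutrophils (3 × 10⁶ in 1 mL HBSS) pretreated with 5 μg cytochalasin B for 5 min at 37 °C, then with test compound for 7 min, then stimulated with 5 × 10⁻⁸ M LTB₄ for 2 min. MPO in pellet and supernatant read spectrophotometrically (o-dianisidine/peroxide). Release is expressed as percent of total MPO after subtracting basal.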

Mus musculus [5] = experiment: In vivo murine (intracolonic) SCOA-induced colitis activity of the compound.; assay type: functional
In short: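 Mouse colitis induced under light anesthesia by a single intrarectal enema of 3% acetic acid. Test compound given intrarectally 1 h before and 1 h after instillation. Colonic MPO assessed at 24 h. ED50 is in mg/kg.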

Cavia porcellus [6] = experiment: In vivo guinea pig (oral) SCOA-induced colitis activity of the compound.
Cavia porcellus [7] = experiment: In vivo activity for oral administration using LTB4-induced guinea pig intradermal chemotaxis assay.
Cavia porcellus [8] = experiment: In vivo activity for intravenous administration using LTB4-induced guinea pig intradermal chemotaxis assay.
Homo sapiens [9] = species on record: Homo sapiens; experiment: Tested for the ability to inhibit Leukotriene B4 (LTB4) induced chemotaxis. Test compound added to upper and lower wells.; assay type: functional, organism-based; in short: as §1
[10] = target: T1, Leukotriene B4 receptor 1; experiment: Binding affinity towards Leukotriene B4 (LTB4) Receptor. Experiment conducted in the absence of NDGA.
In short: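 Human neutrophils isolated with dextran sedimentation, Ficoll-paque and BSA-free hypotonic lysis. 4 × 10⁶ cells incubated with 0.6 nM [³H]LTB₄ ± test compound in 1 mL HBSS at 0 °C for 45 min, no NDGA. Bound ligand separated by glass-fibre filtration. Specific binding is total minus binding not displaced by 0.1 μM unlabeled LTB₄.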

Cavia porcellus [11] = experiment: In vivo […] (oral) SCOA-induced colitis activity of the compound.; assay type: functional
In short: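 Guinea pig colitis induced under light anesthesia by a single intrarectal enema of 4% acetic acid. Oral dosing 30 min before induction. Colonic MPO activity measured after 24 h. ED50 is in mg/kg.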

HL-60 [12] = experiment: Inhibitory activity against LTB4 production in HL60s.; assay type: functional, cell-based; conditions: Homo sapiens
HL-60 [13] = experiment: Inhibitory activity against PGE-2 production in HL60s.; assay type: functional, cell-based; conditions: Homo sapiens
Homo sapiens [14] = species on record: Homo sapiens; experiment: Inhibitory activity against LTB4 production in PMNs.; assay type: functional, organism-based
Homo sapiens [15] = species on record: Homo sapiens; experiment: Potency against LTB4 binding to its receptor on eosinophils.; assay type: functional, organism-based
Homo sapiens [16] = species on record: Homo sapiens; experiment: Potency against LTB4-induced eosinophil chemotaxis.; assay type: functional, organism-based
Homo sapiens [17] = species on record: Homo sapiens; experiment: Inhibitory activity against HETE-induced chemotaxis; assay type: functional, organism-based
Homo sapiens [18] = species on record: Homo sapiens; experiment: Tested for the ability to inhibit Leukotriene B4 (LTB4) induced chemotaxis. (Test compound added to upper and lower wells.); assay type: functional, organism-based; in short: as §1
Mus musculus [19] = experiment: In vivo murine epidermal inflammation for topical application.; assay type: functional
In short: (§2)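 PMA (25 μg) in acetone applied to the dorsal surface of one mouse ear, with vehicle on the other ear. Test compound applied topically with the PMA in acetone. At 18 h, ears were removed and weighed. Edema is weight gain versus the contralateral ear, and MPO was also assayed. ED50 is in mg.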

Canis lupus familiaris [20] = experiment: In vivo activity for oral administration using LTB4-induced canine intradermal chemotaxis assay.
Canis lupus familiaris [21] = experiment: In vivo activity for intravenous administration using LTB4-induced canine intradermal chemotaxis assay.
Mus musculus [22] = experiment: Compound measured by topical application using Murine epidermal inflammation assay; assay type: functional; in short: as §2
Homo sapiens [23] = species on record: Homo sapiens; experiment: Inhibition of 12-(R)-hydroxyeicosatetraenoic acid (HETE)-induced chemotaxis; assay type: functional, organism-based
Homo sapiens [24] = species on record: Homo sapiens; experiment: Inhibition of fMLP-induced degranulation in the PMN degranulation assay; assay type: functional, organism-based
Homo sapiens [25] = species on record: Homo sapiens; experiment: Inhibition of fMLP-induced chemotaxis; assay type: functional, organism-based

T1 sequence (Q15722 whole entry): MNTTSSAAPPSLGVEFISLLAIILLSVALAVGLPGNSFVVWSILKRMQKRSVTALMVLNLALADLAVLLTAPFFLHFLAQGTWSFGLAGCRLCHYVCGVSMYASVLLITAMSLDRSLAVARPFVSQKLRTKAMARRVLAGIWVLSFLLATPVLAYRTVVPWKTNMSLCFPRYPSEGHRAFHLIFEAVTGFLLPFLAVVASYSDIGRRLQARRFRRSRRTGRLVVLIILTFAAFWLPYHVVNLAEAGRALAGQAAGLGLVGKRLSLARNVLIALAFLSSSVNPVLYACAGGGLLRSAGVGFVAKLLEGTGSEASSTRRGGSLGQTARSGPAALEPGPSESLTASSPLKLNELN

SMILES: CCCc1c(OCCCOc2ccc(C(C)=O)c(OC)c2CCC)ccc2c1OC(C(=O)O)CC2 (stereo not given) [SC-41390]
ED50 (Cavia porcellus [2]): 340 ng | pIC50 (Homo sapiens [3]): 6.08 | pIC50 (Homo sapiens [4]; Homo sapiens): 6.04 | ED50 (Mus musculus [5]; Mus musculus, read-out: ED50): 28 mg/kg | ED50 (Cavia porcellus [6]): 20 mg/kg | ED50 (Cavia porcellus [7]): 1.7 mg/kg | ED50 (Cavia porcellus [8]): 0.5 mg/kg

SMILES: C=CCc1c(OCCCOc2ccc3c(c2CCC)OC(C(=O)O)CC3)ccc(-c2cscn2)c1OC (stereo not given)
pIC50 (Homo sapiens [4]; Homo sapiens): 7.64 | IC50 (Leukotriene B4 receptor): 0.11 µM | pIC50 [1]: 7.60

SMILES: CCCc1c(OCCCOc2ccc(-c3cscn3)c(OC)c2CC2CC2)ccc2c1OC(C(=O)O)CC2 (stereo in doubt; 35)
ED50 (Cavia porcellus [2]): 70 ng | ED50 (Cavia porcellus [11]): 3.4 mg/kg | pIC50 (HL-60 [12]): 6.18 | pIC50 (HL-60 [13]): 6.03 | pIC50 (Homo sapiens [14]): 6.28 | pIC50 (Homo sapiens [15]): 8.59 | pIC50 (Homo sapiens [16]): 8.05 | pIC50 (Homo sapiens [17]): 6.97 | pIC50 (Homo sapiens [18]): 7.05 | pIC50 (Homo sapiens [4]): 7.24 | ED50 (Mus musculus [5]): 12 mg/kg | ED50 (Mus musculus [19]): 0.8 mg | ED50 (Canis lupus familiaris [20]): 0.74 mg/kg | ED50 (Canis lupus familiaris [21]): 0.02 mg/kg

SMILES: CCCc1c(OCCCOc2ccc(C(N)=O)c(OC)c2CCC)ccc2c1OC(C(=O)O)CC2 (stereo not given)
pIC50 (Homo sapiens [4]; Homo sapiens): 6.04 | IC50 (Leukotriene B4 receptor): 0.35 µM | pIC50 [1]: 6.85

SMILES: CCCc1c(OCCCOc2ccc(-c3ccno3)c(OC)c2CCC)ccc2c1OC(C(=O)O)CC2 (stereo not given)
IC50 (Leukotriene B4 receptor): 1.6 µM | pIC50 [1]: 6.11

SMILES: CCCc1c(OCCCOc2ccc(-c3cscn3)c(OC)c2CCC)ccc2c1OC(CCC(=O)O)CC2 (stereo not given)
pIC50 (Homo sapiens [4]; Homo sapiens): 7.15 | IC50 (Leukotriene B4 receptor): 1.54 µM | pIC50 [1]: 7.59

SMILES: CCCc1c(OCCCOc2ccc(-c3cscn3)c(OC)c2CC2CC2)cccc1OCC(=O)O
pIC50 (Homo sapiens [9]): 6.44 | pIC50 (Homo sapiens [4]; Homo sapiens): 6.66 | pIC50 [10]: 7.81

SMILES: CCCc1c(OCCCOc2ccc(-c3cscn3)c(OC)c2CC2CC2)ccc2c1OC(CCC(=O)O)CC2 (stereo not given)
pIC50 (Homo sapiens [9]): 7.31 | pIC50 (Homo sapiens [4]; Homo sapiens): 8.15 | pIC50 [10]: 7.91

SMILES: CCCc1c(OCCCOc2ccc(-c3c[nH]c(SCc4ccccc4)n3)c(OC)c2CCC)ccc2c1OC(C(=O)O)CC2 (stereo not given)
pIC50 (Homo sapiens [9]): 6.37 | pIC50 [10]: 6.12

SMILES: CCCc1c(OCCCOc2ccc(-c3cscn3)c(OC)c2CC2CC2)ccc2c1OC(C(=O)O)CC2 (stereo in doubt; -/-35)
ED50 (Cavia porcellus [2]): 98 ng | ED50 (Cavia porcellus [11]): 5.9 mg/kg | pIC50 (Homo sapiens [4]): 7.10 | ED50 (Mus musculus [22]): 0.98 mg | ED50 (Mus musculus [5]): 11.7 mg/kg

SMILES: CCCc1c(OCCCOc2ccc(-c3cscn3)c(OC)c2CC2CC2)ccc2c1OC(C(=O)O)CC2 (racemic)
ED50 (Cavia porcellus [2]): 18 ng | ED50 (Cavia porcellus [11]): 2.3 mg/kg | pIC50 (Homo sapiens [23]): 6.97 | pIC50 (Homo sapiens [24]): 5.23 | pIC50 (Homo sapiens [18]; Homo sapiens): 7.17 | pIC50 (Homo sapiens [4]; Homo sapiens): 7.32 | ED50 (Mus musculus [5]; Mus musculus, read-out: ED50): 7.1 mg/kg | pIC50 (Homo sapiens [25]): 5.85 | ED50 (Canis lupus familiaris [20]): 0.2 mg/kg

SMILES: CCCc1c(OCCCOc2ccc(-c3csc(SCc4ccccc4)n3)c(OC)c2CCC)ccc2c1OC(C(=O)O)CC2 (stereo not given)
IC50 (Leukotriene B4 receptor): > 10 µM | pIC50 [1]: 5.24

Continued, values first:

IC50 (Leukotriene B4 receptor): 1.2 µM | pIC50 [1]: 6.28
SMILES: CCCc1c(OCCCOc2ccc(-c3c[nH]cn3)c(OC)c2CCC)ccc2c1OC(C(=O)O)CC2 (stereo not given)

pIC50 (Homo sapiens [9]): 7.06 | pIC50 (Homo sapiens [4]; Homo sapiens): 6.89 | pIC50 [10]: 8.28
SMILES: CCCc1c(OCCCOc2ccc(-c3c[nH]nn3)c(OC)c2CCC)ccc2c1OC(C(=O)O)CC2 (stereo not given)

IC50 (Leukotriene B4 receptor): 1.5 µM | pIC50 [1]: 6.49
SMILES: CCCc1c(OCCCOc2ccc(-c3csc(N)n3)c(OC)c2CCC)ccc2c1OC(C(=O)O)CC2 (stereo not given)

IC50 (Leukotriene B4 receptor): > 10 µM | pIC50 [1]: 5.96
SMILES: CCCc1c(OCCCOc2ccc(-c3coc(C)n3)c(OC)c2CCC)ccc2c1OC(C(=O)O)CC2 (stereo not given)

IC50 (Leukotriene B4 receptor): 1.2 µM | pIC50 [1]: 6.21
SMILES: CCCc1c(OCCCOc2ccc(-c3cc[nH]n3)c(OC)c2CCC)ccc2c1OC(C(=O)O)CC2 (stereo not given)

pIC50 (Homo sapiens [4]; Homo sapiens): 7.05 | IC50 (Leukotriene B4 receptor): 0.287 µM | pIC50 [1]: 7.03
SMILES: CCCc1c(OCCCOc2ccc(-c3cscn3)c(OC)c2CCC)ccc2c1OC(C(=O)O)CC2 (stereo not given)

IC50 (Leukotriene B4 receptor): > 10 µM | pIC50 [1]: 5.94
SMILES: CCCc1c(OCCCOc2ccc(-c3csc(OC)n3)c(OC)c2CCC)ccc2c1OC(C(=O)O)CC2 (stereo not given)

IC50 (Leukotriene B4 receptor): 18.6 µM | pIC50 [1]: 5.55
SMILES: CCCc1c(OCCCOc2ccc(-c3csc(SC)n3)c(OC)c2CCC)ccc2c1OC(C(=O)O)CC2 (stereo not given)

pIC50 (Homo sapiens [4]; Homo sapiens): 6.64 | IC50 (Leukotriene B4 receptor): 0.43 µM | pIC50 [1]: 7.00
SMILES: CCCc1c(OCCCOc2ccc(-c3cocn3)c(OC)c2CCC)ccc2c1OC(C(=O)O)CC2 (stereo not given)

pIC50 (Homo sapiens [4]; Homo sapiens): 5.92 | IC50 (Leukotriene B4 receptor): 0.52 µM | pIC50 [1]: 6.05
SMILES: CCCc1c(OCCCOc2ccc(-c3csc(S)n3)c(OC)c2CCC)ccc2c1OC(C(=O)O)CC2 (stereo not given)
